In publication PMC8052299 (Biochemical pharmacology, 2021):
Where two headings read alike, the source gives them in different places.

Assays:
J-Lat 10.6 cells [1] = assay: LRA-induced provirus expression; type: cell-based
class I and II HDAC = assay: Cellular HDAC activity assay; type: cell-based; details: for IC50: read-out: HDAC Inhibition IC50, Jurkat cells, 90 min, HDAC-Glo I/II
J-Lat 9.2 cells = assay: LRA-induced provirus expression; type: cell-based
primary CD4+ T cells = assay: Live cell counting of primary CD4+ T cell cultures; type: cell-based, human; details: 30 nM
Method in brief: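 CD4+ T cells came from five HIV-infected donors on suppressive ART (<50 copies/mL for ≥3 years), isolated from PBMCs by negative selection. 10⁶ cells per 1 mL R20+ (20% FBS) received 0.1% DMSO or 30 nM test compound for 24 h. Alternatively: 72 h treatment, wash, re-treatment in R20+ plus IL-2 for 72–96 h, wash, then 24 h compound-free. Cells were counted visually by trypan blue.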

PBMCs = assay: Viability of uninfected PBMCs; type: cell-based, human; details: 6 days, Viacount dye
[2] = Viability of uninfected PBMCs; type: cell-based, human; details: human, CC50, uninfected PBMCs, Viacount dye
Jurkat cells = assay: Jurkat cell viability, 24 h; type: cell-based
OM-10.1 cells = assay: TNFα-induced provirus expression; type: cell-based; details: 24 h, read-out: TNFα EC50, inhibition of provirus expression
Method in brief: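 OM-10.1 cells seeded at 200,000 cells/well and co-treated with 1 ng/mL TNFα plus test compound or 0.1% DMSO for 24 h. Cells were fixed, permeabilized, stained for intracellular p24Gag (KC57-RD1) and scored on live-gated cells by flow cytometry. EC50s were derived after normalizing to TNFα-only controls.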

[3] = tested on: HIV RNA in CD4+ T cell culture supernatants; assay: Spontaneous viral RNA production in primary CD4+ T cells from donors with HIV; type: cell-based, human
J-Lat 10.6 cells [4] = type: cell-based; details: for duration of reinforced latency following withdrawal in vitro: J-Lat 10.6, after 21 days' treatment
[5] = tested on: Tat-dependent transactivation; assay: HIV Tat-induced GFP expression in CEM-GXR cells; type: cell-based, HIV-1
CDK9/cyclin T1 = CDK9/cyclin T1 (Homo sapiens, UniProt P50750); assay: CDK9 kinase activity assay; type: biochemical
HIV-1NL4.3 = assay: HIV replication assay in PBMCs; type: cell-based; details: day 6
[6] = tested on: Tat-dependent transactivation; assay: Tat-transactivated mCherry expression in JurTat cells; type: cell-based; details: up to 30 μM, JurTat
Method in brief: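 JurTat cells (Tat-Dendra plus HIV LTR-mCherry) were induced with 500 ng/mL doxycycline and seeded at 200,000 cells/well with test compound or 0.1% DMSO. After 24 h, Tat-Dendra and mCherry were measured by flow cytometry. Values are percent positive cells and mCherry:Dendra fluorescence ratio, expressed relative to 0.1% DMSO-treated cells.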

[7] = J-Lat 10.6, 24 h, read-out: HMBA EC50, inhibition of provirus expression
[8] = J-Lat 10.6, 24 h, read-out: JQ1 EC50, inhibition of provirus expression
[9] = J-Lat 10.6, 24 h, read-out: TNFα EC50, inhibition of provirus expression
[10] = J-Lat 9.2, 24 h, read-out: Panobinostat EC50, inhibition of provirus expression
[11] = J-Lat 9.2, 24 h, read-out: Prostratin EC50, inhibition of provirus expression
[12] = J-Lat 9.2, 24 h, read-out: TNFα EC50, inhibition of provirus expression
[13] = 30 nM for 6 – 7 days, washed, 24 hours without compound

Chain of CDK9/cyclin T1 (P50750 whole entry): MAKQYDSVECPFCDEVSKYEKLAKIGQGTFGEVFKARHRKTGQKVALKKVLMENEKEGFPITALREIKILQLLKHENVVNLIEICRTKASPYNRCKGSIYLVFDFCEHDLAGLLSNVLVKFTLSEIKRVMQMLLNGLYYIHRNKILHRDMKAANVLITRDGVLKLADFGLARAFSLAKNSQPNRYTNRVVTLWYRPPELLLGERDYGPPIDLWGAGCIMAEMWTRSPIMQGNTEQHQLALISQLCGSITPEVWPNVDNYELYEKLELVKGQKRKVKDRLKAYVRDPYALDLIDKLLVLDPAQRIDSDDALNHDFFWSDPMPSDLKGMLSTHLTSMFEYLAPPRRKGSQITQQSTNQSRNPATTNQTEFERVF
Chain of CDK9/cyclin T1 (O60563 whole entry partner): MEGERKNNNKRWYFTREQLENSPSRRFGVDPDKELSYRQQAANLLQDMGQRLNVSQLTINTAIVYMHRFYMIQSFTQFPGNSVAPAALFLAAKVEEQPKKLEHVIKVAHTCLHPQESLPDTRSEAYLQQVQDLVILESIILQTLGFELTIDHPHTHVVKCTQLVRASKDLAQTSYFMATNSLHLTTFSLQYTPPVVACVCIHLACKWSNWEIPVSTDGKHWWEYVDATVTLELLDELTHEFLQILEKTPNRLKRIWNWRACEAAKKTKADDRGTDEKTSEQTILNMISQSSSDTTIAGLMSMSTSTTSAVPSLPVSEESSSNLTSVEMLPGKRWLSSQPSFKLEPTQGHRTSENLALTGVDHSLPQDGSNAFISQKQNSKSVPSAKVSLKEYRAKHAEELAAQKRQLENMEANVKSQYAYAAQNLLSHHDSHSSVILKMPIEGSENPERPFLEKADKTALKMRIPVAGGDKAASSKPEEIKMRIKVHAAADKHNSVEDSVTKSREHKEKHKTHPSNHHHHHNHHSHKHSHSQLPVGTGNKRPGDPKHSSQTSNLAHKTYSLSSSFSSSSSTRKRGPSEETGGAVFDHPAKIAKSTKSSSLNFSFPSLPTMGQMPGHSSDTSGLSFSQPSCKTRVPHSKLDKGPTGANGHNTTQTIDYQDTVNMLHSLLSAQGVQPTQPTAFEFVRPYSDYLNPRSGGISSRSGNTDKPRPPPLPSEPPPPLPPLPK

## CN1CC[C@H](c2c(O)cc(O)c3c(=O)cc(-c4ccccc4Cl)oc23)[C@H](O)C1 [Flavopiridol, flavopiridol]
J-Lat 10.6 cells [1]; [7]
  EC50: 99 ± 2 nM
J-Lat 10.6 cells [1]; [8]
  EC50: 14 ± 2 nM
J-Lat 10.6 cells [1]; [9]
  EC50: 19 ± 1 nM
Class I and II HDAC
  IC50: > 1000 nM
Class I and II HDAC; up to 1 μM, Jurkat
  HDAC inhibition: no HDAC inhibition was observed
J-Lat 9.2 cells; [10]
  EC50: 28 ± 3 nM
J-Lat 9.2 cells; [11]
  EC50: 9 ± 1 nM
J-Lat 9.2 cells; [12]
  EC50: 8 ± 0.4 nM
Primary CD4+ T cells; 24 hours
  live cell count: 1.2*10^6 ± 5.6*10^5 cells/mL
Primary CD4+ T cells; after 6 – 7 days
  live cell count: 1.3*10^6 ± 3.9*10^5 cells/mL
PBMCs
  CC50: 220 ± 40 nM
[2]
  CC50 at 6 days: 250 ± 60 nM
Jurkat cells; 0.3 μM
  viability reduced vs 0.1% DMSO: 38.8 ± 25%
OM-10.1 cells
  EC50: 13 ± 0.8 nM
[3]; [13]
  average reduction in total viral RNA across all cultures: 96.8%
  cultures with reduced viral RNA production: 4 of 5
[3]; 30 nM for 6 – 7 days, washed, 24 hours, limit of detection 200 copies/mL
  cultures with no viral RNA detected: two
[3]; 30 nM, 24 hours
  average increase in viral RNA vs 0.1% DMSO: 7.1 fold
[3]; 30 nM, 24 hours, CD4+ T cells from five donors with HIV
  HIV RNA in culture supernatant: 1.7*10^9 ± 3.1*10^9 viral copies/mL
J-Lat 10.6 cells [4]; 10 nM for 21 days, J-Lat 10.6
  GFP expression 14 days following washout, % of control levels: 59.7 ± 15.2%
J-Lat 10.6 cells [4]; 10 nM for 21 days, washed, 24 h drug-free, J-Lat 10.6
  GFP expression 24 hours after washing, % of control GFP levels: 32.4 ± 3.6%
J-Lat 10.6 cells [4]; 10 nM, 21 days, J-Lat 10.6
  GFP expression before wash-out, % of untreated cells: 26.2 ± 9.6%
  reduction of spontaneous GFP expression vs 0.1% DMSO: 73.8 ± 9.6%
J-Lat 10.6 cells [4]
  duration of reinforced latency following withdrawal in vitro: ≥ 14 days

## O=c1cc(-c2ccc(O)c(O)c2)oc2cc(O[C@@H]3O[C@H](CO)[C@@H](O)[C@H](O)[C@H]3O)cc(O)c12 [L7G, luteolin-7-glucoside]
J-Lat 10.6 cells [1]; read-out: HMBA EC50, inhibition of provirus expression, J-Lat 10.6, 10 mM HMBA, 24 h, GFP
  EC50: 10100 ± 3500 nM
J-Lat 10.6 cells [1]; read-out: JQ1 EC50, inhibition of provirus expression, J-Lat 10.6, 10 μM JQ1, 24 h, GFP
  EC50: 16400 ± 3300 nM
J-Lat 10.6 cells [1]; read-out: TNFα EC50, inhibition of provirus expression, J-Lat 10.6, 10 ng/mL TNFα, 24 h, GFP
  EC50: 11900 ± 500 nM
Class I and II HDAC
  IC50: > 90000 nM
J-Lat 9.2 cells; read-out: Panobinostat EC50, inhibition of provirus expression, J-Lat 9.2, 0.1 μM panobinostat, 24 h, GFP
  EC50: 4300 ± 400 nM
J-Lat 9.2 cells; read-out: Prostratin EC50, inhibition of provirus expression, J-Lat 9.2, 10 μM prostratin, 24 h, GFP
  EC50: 17300 ± 2200 nM
J-Lat 9.2 cells; read-out: TNFα EC50, inhibition of provirus expression, J-Lat 9.2, 10 ng/mL TNFα, 24 h, GFP
  EC50: 4500 ± 600 nM
[5]; read-out: Tat-dependent transactivation EC50, pCMV-Tat-transfected CEM-GXR cells, GFP, 24 h
  EC50: > 30000 nM
[5]; up to 30 μM, CEM-GXR
  inhibition of Tat-induced GFP expression: unable to inhibit GFP expression
CDK9/cyclin T1
  CDK9 IC50 fold higher than aglycone analogue luteolin: 96 fold
CDK9/cyclin T1; read-out: CDK9 inhibition IC50, purified CDK9/cyclin T1, 10 μM ATP, ADP-Glo
  IC50: 6900 ± 3900 nM
PBMCs
  CC50: 18300 ± 2500 nM
OM-10.1 cells; OM-10.1, 1 ng/mL TNFα, p24Gag
  EC50: 10300 ± 1200 nM
HIV-1NL4.3; 1 μM
  HIV replication suppressed: 26.3 ± 24.8%
HIV-1NL4.3; 10 μM
  HIV replication suppressed: 77.3 ± 32.7%
[6]
  effect on ratio of mCherry:Dendra fluorescence: neither naringenin nor L7G substantially affected the ratio
J-Lat 10.6 cells [4]; 10 μM, 21 days, J-Lat 10.6
  spontaneous latency reversal: highly variable, but not inhibited

## COc1cc(F)ccc1-c1ncnc(Nc2cccc(C[S@](C)(=N)=O)c2)n1 [Atuveciclib, atuveciclib, reference compound]
J-Lat 10.6 cells [1]; [7]
  EC50: 1800 ± 100 nM
J-Lat 10.6 cells [1]; [8]
  EC50: 2400 ± 200 nM
J-Lat 10.6 cells [1]; [9]
  EC50: 4300 ± 200 nM
Class I and II HDAC; 10 μM, Jurkat
  HDAC activity inhibited: 11.3 ± 12.9%
Class I and II HDAC; 90 μM, Jurkat
  HDAC activity inhibited: 29.7 ± 14.3%
Class I and II HDAC
  IC50: > 90000 nM
J-Lat 9.2 cells; [10]
  EC50: 3600 ± 800 nM
J-Lat 9.2 cells; [11]
  EC50: 1800 ± 100 nM
J-Lat 9.2 cells; [12]
  EC50: 1700 ± 200 nM
PBMCs
  CC50: 24400 ± 1500 nM
[2]
  CC50 at 6 days: 24700 ± 4900 nM
Jurkat cells; 30 μM
  viability reduced vs 0.1% DMSO: 61.3 ± 2.6%
OM-10.1 cells
  EC50: 1800 ± 90 nM
J-Lat 10.6 cells [4]; 10 μM for 21 days, J-Lat 10.6
  GFP expression 11 days following wash-out: returned to those of untreated controls
J-Lat 10.6 cells [4]; 10 μM for 21 days, washed, 24 h drug-free, J-Lat 10.6
  GFP expression 24 hours after washing, % of vehicle-treated control cells: 53.0 ± 0.8%
J-Lat 10.6 cells [4]; 10 μM, 21 days, J-Lat 10.6
  GFP expression before wash-out, % of untreated cells: 3.4 ± 0.7%
J-Lat 10.6 cells [4]; 10 μM, after 9 days, J-Lat 10.6
  spontaneous GFP production abolished: > 95%
J-Lat 10.6 cells [4]
  duration of reinforced latency following withdrawal in vitro: 9 days
